Reference: ChEMBL document CHEMBL1149681, “OSW-1 analogues: modification of the carbohydrate moiety” (Bioorg Med Chem Lett, 2007)

How the values were obtained:
Format in all cases: functional, cell-based
[1] = tested on: T47D; assay: Antitumor activity against human T47D cells by methylene blue staining method
Summary of the method: (§1)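 Cells grown in RPMI1640 with 10% fetal bovine serum, seeded in 96-well plates and cultured overnight at 37 °C, 5% CO2 before serially diluted samples were added. After 3 days of culture, stained 30 min with 0.05% methylene blue in 10 mM Tris pH 8.5, washed with water, dye extracted with 3% HCl, OD660 read. Independent triplicates; IC50 from means. Cisplatin control included in each assay.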

[2] = tested on: NCI-H460; assay: Antitumor activity against human NCI-H460 cells by methylene blue staining method; summary of the method: as §1
[3] = tested on: MDA-MB-231; assay: Antitumor activity against human MDA-MB-231 cells by methylene blue staining method; summary of the method: as §1
[4] = tested on: A498; assay: Antitumor activity against human A498 cells by methylene blue staining method; summary of the method: as §1
[5] = tested on: PC-3; assay: Antitumor activity against human PC3 cells by methylene blue staining method; summary of the method: as §1
[6] = tested on: DLD-1; assay: Antitumor activity against human DLD1 cells by methylene blue staining method; summary of the method: as §1
[7] = tested on: HCT-116; assay: Antitumor activity against human HCT116 cells by methylene blue staining method; summary of the method: as §1
[8] = tested on: UO-31; assay: Antitumor activity against human UO31 cells by methylene blue staining method; summary of the method: as §1

Compound	IC50 [1] [nM]	IC50 [2] [nM]	IC50 [3] [nM]	IC50 [4] [nM]	IC50 [5] [nM]	IC50 [6] [nM]	IC50 [7] [nM]	IC50 [8] [nM]
COc1cccc2c1C(=O)c1c(O)c3c(c(O)c1C2=O)C[C@@](O)(C(=O)CO)C[C@@H]3O[C@H]1C[C@H](N)[C@H](O)[C@H](C)O1 [DOXORUBICIN]	27	3.7	100	35	200	100	37	100
CC(=O)O[C@@H]1[C@@H](O[C@H]2C[C@H]3[C@@H]4CCc5cc(O)ccc5[C@H]4CC[C@]3(C)[C@@]2(O)[C@H](C)C(=O)CCC(C)C)OC[C@@H](O)[C@H]1O[C@@H]1OC[C@@H](O)[C@H](O)[C@H]1O	–	9980	6940	–	–	–	–	–
COc1ccc(C(=O)O[C@H]2[C@H](O[C@H]3[C@H](OC(C)=O)[C@@H](O[C@H]4C[C@H]5[C@@H]6CCc7cc(O)ccc7[C@H]6CC[C@]5(C)[C@@]4(O)[C@H](C)C(=O)CCC(C)C)OC[C@H]3O)OC[C@@H](O)[C@@H]2O)cc1	710	260	680	430	1400	1180	–	–
COc1ccc(C(=O)O[C@H]2[C@H](O[C@H]3[C@H](OC(C)=O)[C@@H](O[C@H]4C[C@H]5[C@@H]6CCc7cc(O)ccc7[C@H]6CC[C@]5(C)[C@@]4(O)[C@H](C)C(=O)CCC(C)C)OC[C@H]3F)OC[C@@H](O)[C@@H]2O)cc1	2810	2590	850	300	680	1720	2900	56
COc1ccc(C(=O)O[C@H]2[C@H](O[C@@H]3CCO[C@H](O[C@H]4C[C@H]5[C@@H]6CCc7cc(O)ccc7[C@H]6CC[C@]5(C)[C@@]4(O)[C@H](C)C(=O)CCC(C)C)[C@H]3OC(C)=O)OC[C@@H](O)[C@@H]2O)cc1	–	13700	10900	–	–	–	–	–
COc1ccc(C(=O)O[C@@H]2CCO[C@H]2O[C@H]2[C@H](OC(C)=O)[C@@H](O[C@H]3C[C@H]4[C@@H]5CCc6cc(O)ccc6[C@H]5CC[C@]4(C)[C@@]3(O)[C@H](C)C(=O)CCC(C)C)OC[C@H]2O)cc1	–	5750	18200	–	–	–	–	–
